Source: ChEMBL document CHEMBL5104186, “Structure-Activity Relationship and Neuroprotective Activity of 1,5-Dihydro-2H-naphtho[1,2-b][1,4]diazepine-2,4(3H)-diones as P2X4 Receptor Antagonists” (J Med Chem, 2022)
pIC50, pKi: −log10 of the molar value. Active and inactive are the calls of the source. The rule behind the calls is not given here.

Tests used:
[1] = molecular target: T1, P2X purinoceptor 1 (Homo sapiens) (UniProt P51575); experiment: Antagonist activity at human P2X1R transfected in CHO-K1 cells at 30 uM preincubated for 30 mins followed by alpha,beta-meATP addition by […] based assay relative to control; assay type: cell-based; design: scale not given: the % may be the effect or the level left
T1 sequence (whole entry): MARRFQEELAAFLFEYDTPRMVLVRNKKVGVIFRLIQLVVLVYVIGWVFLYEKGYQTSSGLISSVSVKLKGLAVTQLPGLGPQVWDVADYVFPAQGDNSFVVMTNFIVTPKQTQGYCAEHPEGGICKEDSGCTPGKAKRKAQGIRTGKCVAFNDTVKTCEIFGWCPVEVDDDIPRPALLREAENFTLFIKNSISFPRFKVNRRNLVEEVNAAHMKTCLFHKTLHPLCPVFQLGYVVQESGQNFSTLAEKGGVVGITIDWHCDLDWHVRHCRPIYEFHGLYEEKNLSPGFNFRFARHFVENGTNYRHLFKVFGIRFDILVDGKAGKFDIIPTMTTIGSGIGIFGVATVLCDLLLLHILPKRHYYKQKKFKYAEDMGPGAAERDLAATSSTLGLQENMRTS

[2] = molecular target: P2X2/P2X3 heterotrimeric receptor (Homo sapiens) (UniProt Q9UBL9+P56373); experiment: Antagonist activity at human P2X2/3R transfected in CHO-K1 cells at 30 uM preincubated for 30 mins followed by alpha,beta-meATP addition by fluorescence based assay relative to control; assay type: cell-based; design: scale not given: the % may be the effect or the level left
[3] = molecular target: T2, P2X purinoceptor 3 (Homo sapiens) (UniProt P56373); experiment: Antagonist activity at human P2X3R transfected in CHO-K1 cells at 30 uM preincubated for 30 mins followed by alpha,beta-meATP addition by fluorescence based assay relative to control; assay type: cell-based; design: scale not given: the % may be the effect or the level left
T2 sequence (whole entry): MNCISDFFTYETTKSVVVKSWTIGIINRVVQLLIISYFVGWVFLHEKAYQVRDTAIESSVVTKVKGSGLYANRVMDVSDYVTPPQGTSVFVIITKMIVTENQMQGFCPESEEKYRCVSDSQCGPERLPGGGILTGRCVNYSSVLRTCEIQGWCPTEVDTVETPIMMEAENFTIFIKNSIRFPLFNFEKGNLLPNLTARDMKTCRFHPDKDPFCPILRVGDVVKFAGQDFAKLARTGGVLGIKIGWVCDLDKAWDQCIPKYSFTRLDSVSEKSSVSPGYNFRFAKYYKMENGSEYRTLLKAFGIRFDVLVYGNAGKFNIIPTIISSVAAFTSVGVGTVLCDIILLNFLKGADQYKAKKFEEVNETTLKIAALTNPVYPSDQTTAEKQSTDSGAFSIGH

[4] = molecular target: T3, P2X purinoceptor 4 (Homo sapiens) (UniProt Q99571); experiment: Antagonist activity at human P2X4R transfected in HEK293 cells at 30 uM preincubated for 30 mins followed by CTP addition by fluorescence based assay relative to control; assay type: cell-based; design: scale not given: the % may be the effect or the level left
T3 sequence (whole entry): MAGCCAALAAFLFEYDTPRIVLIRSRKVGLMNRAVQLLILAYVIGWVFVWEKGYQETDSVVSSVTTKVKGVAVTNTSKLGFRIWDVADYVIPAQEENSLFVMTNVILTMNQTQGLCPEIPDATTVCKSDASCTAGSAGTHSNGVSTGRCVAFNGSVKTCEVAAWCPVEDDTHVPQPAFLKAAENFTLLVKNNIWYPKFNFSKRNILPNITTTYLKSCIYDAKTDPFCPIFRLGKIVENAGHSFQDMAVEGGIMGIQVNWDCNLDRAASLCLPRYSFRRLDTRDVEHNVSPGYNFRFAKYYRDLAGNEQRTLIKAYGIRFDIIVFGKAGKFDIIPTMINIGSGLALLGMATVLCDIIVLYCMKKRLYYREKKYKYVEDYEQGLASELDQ

P2X purinoceptor 4 [5] = molecular target: T4, P2X purinoceptor 4 (Rattus norvegicus, UniProt P51577); experiment: Antagonist activity at rat P2X4R expressed in HEK293 cells preincubated for 2 mins followed by ATP addition and measured after 4 mins; assay type: cell-based
T4 sequence (P51577 whole entry): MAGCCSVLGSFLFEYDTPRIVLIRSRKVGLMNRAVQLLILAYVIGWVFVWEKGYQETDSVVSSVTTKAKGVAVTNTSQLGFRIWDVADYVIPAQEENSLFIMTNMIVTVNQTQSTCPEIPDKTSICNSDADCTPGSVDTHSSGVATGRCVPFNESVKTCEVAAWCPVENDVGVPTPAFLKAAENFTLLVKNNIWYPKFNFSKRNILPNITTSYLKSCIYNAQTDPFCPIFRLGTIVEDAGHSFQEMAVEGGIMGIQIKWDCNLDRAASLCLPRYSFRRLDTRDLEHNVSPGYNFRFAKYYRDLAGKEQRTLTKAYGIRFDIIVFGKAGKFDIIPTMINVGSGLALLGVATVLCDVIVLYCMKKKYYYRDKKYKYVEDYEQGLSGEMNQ

P2X purinoceptor 4 [6] = molecular target: T5, P2X purinoceptor 4 (Homo sapiens, UniProt Q99571); experiment: Antagonist activity at human P2X4R transfected in HEK293 cells preincubated for 30 mins followed by CTP addition by fluorescence based assay; assay type: cell-based
T5 sequence (Q99571 whole entry): T3 sequence (whole entry)

Mus musculus [7] = experiment: Neuroprotective activity in Wild type C57B/6 mouse model of middle cerebral artery occlusion assessed as reduction in hemispheric infract size at 5 mg/kg/day administered for 3 days; assay type: functional, organism-based; conditions: time 3.0 day
Method in brief: (§1)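 C57B/6 mice (8–12-week-old males; 12–13-month-old mice in one study) underwent MCAO (filament, laser Doppler confirmation, 37 °C). At reperfusion a subcutaneous Alzet pump was implanted, giving 0.5–3.0 or 5.0 mg/kg/day for 3 days; vehicle was PBS. At day 3, TTC-stained coronal sections were scored blind, with edema-corrected (Swanson) infarct volume as % of contralateral. Mean ± S.D.; n = 5–6.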

Mus musculus [8] = experiment: Neuroprotective activity in Wild type C57B/6 mouse model of middle cerebral artery occlusion assessed as reduction in hemispheric infract size at 0.5 to 3 mg/kg/day administered for 3 days; assay type: functional, organism-based; conditions: dose 0.5-3 mg/kg/day, time 3.0 day; method in brief: as §1
[9] = molecular target: T6, 5-hydroxytryptamine receptor 2C (Homo sapiens, UniProt P28335); experiment: Binding affinity to human 5HT2C serotonin receptor
T6 sequence (P28335 whole entry): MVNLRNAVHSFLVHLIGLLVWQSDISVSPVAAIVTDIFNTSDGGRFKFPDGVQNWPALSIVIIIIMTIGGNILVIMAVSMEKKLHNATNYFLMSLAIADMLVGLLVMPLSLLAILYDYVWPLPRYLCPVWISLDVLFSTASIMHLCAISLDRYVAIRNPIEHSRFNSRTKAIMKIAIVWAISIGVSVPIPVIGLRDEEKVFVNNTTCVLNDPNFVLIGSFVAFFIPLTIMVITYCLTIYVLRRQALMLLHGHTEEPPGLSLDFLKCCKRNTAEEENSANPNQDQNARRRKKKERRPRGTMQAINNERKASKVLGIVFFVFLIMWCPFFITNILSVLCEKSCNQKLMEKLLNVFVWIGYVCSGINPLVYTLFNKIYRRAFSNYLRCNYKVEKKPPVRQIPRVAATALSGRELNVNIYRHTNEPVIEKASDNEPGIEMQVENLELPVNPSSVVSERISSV
Method in brief: (§2)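 Off-target radioligand binding was run by the NIMH Psychoactive Drug Screening Program across 45 receptors, channels and transporters. Ki in nM, given as mean ± SEM.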

Mus musculus [10] = experiment: Neuroprotective activity in Wild type C57B/6 mouse model of middle cerebral artery occlusion assessed as reduction in infract damage at […] administered for 3 days by TTC staining based assay; assay type: functional, organism-based; conditions: time 3.0 day
[11] = Effect on locomotor activity in C57B/6 mouse model of middle cerebral artery occlusion at 1.5 to 3 mg/kg/day measured over 4 weeks after stroke by open field test; assay type: toxicity, organism-based; conditions: in vivo, 672 h, dose 1.5-3 mg/kg/day
Method in brief: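 C57B/6 mice underwent MCAO and received a subcutaneous Alzet minipump (vehicle 1× PBS) at reperfusion, delivering compound for 3 days. Open-field test: 10 min exploration of a 16″ acrylic box at several time points; total beam breaks recorded. Mean ± S.D.; n = 8–15/group, both sexes.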

Mus musculus [12] = experiment: Improvement in learning and memory in C57B/6 mouse model of middle cerebral artery occlusion at 3 mg/kg measured after 4 weeks post stroke by NORT; assay type: functional, organism-based
Method in brief: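 Middle-aged C57B/6 mice (both sexes) underwent MCAO and received a 3-day subcutaneous minipump infusion from reperfusion (vehicle PBS). NORT was run 4 weeks post-stroke: 1 h acclimatisation, 10 min habituation, 10 min trial with two identical objects, then a test 24 h later with one novel object. Discrimination index = (TN − TF)/(TN + TF). One-way ANOVA with Tukey; n = 5–11/group.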

MDM [13] = experiment: Inhibition of ATP-induced calcium influx in human monocytes derived macrophages assessed as decrease in calcium altitude at 0.6 uM preincubated for 15 mins followed by ATP addition and measured upto 4 mins by laser scanning confocal microscopic analysis; assay type: functional, cell-based; conditions: time <= 19.0 min
Method in brief: (§3)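 Monocytes matured into macrophages with GM-CSF (5 ng/mL) for 5–7 days, then seeded 10^4 cells/dish for ≥24 h. Calbryte 590 AM loaded for 60 min in HBSS/HEPES. Cells pretreated 15 min with 0–3 μM compound, then 50 μM ATP added; confocal images taken every 6 s for up to 4 min. Read-out is peak cytosolic Ca2+ amplitude (F/F0). Mean ± SEM; ANOVA with Tukey.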

Mus musculus [14] = experiment: Neuroprotective activity in Wild type C57B/6 mouse model of middle cerebral artery occlusion assessed as reduction in tissue atrophy at […] administered for 3 days measured after 35 days by CV staining based assay; assay type: functional, organism-based; conditions: time 3.0 day
D(3) dopamine receptor = D(3) dopamine receptor (Homo sapiens, UniProt P35462); experiment: Binding affinity to human D3 dopamine receptor; method in brief: as §2
D(3) dopamine receptor, sequence (P35462 whole entry): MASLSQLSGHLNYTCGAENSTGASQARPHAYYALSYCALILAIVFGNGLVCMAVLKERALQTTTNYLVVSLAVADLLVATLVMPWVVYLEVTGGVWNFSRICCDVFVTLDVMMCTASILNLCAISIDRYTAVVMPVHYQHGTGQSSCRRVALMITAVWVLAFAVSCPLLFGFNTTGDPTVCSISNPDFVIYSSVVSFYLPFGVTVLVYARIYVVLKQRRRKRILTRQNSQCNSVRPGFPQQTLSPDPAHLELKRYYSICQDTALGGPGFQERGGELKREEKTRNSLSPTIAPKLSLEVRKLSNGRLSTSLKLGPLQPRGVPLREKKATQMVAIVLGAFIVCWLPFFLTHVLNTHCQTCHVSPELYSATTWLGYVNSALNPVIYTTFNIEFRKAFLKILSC

MDM [15] = experiment: Inhibition of ATP-induced calcium influx in human monocytes derived macrophages preincubated for 15 mins followed by ATP addition and measured upto 4 mins by laser scanning confocal microscopic analysis; assay type: functional, cell-based; conditions: dose 0.6-3 µM, time <= 19.0 min, DDE = dose-dependent effect; method in brief: as §3
Mus musculus [16] = experiment: Neuroprotective activity in Wild type C57B/6 mouse model of middle cerebral artery occlusion assessed as reduction in cortical infract volume at […] administered for 3 days; assay type: functional, organism-based; conditions: time 3.0 day

Row | SMILES | Activity [1] [%] | Activity [2] [%] | Activity [3] [%] | Activity [4] [%] | further results
1 | CC(=O)NCc1ccc2ccc3c(c2c1)NC(=O)CC(=O)N3c1cccc(-c2noc(=S)[nH]2)c1 | 26 | -5 | 9 | 16 | –
2 | O=C1CN=C(c2cccc(Br)c2)c2oc3ccccc3c2N1 | – | – | – | – | pIC50 (P2X purinoceptor 4 [5]): 6.12
3 | O=C1CC(=O)N(c2cccc(-c3noc(=S)[nH]3)c2)c2cc(C#Cc3ccccc3)c3ccccc3c2N1 | 14 | 5 | 7 | -4 | –
4 | O=C1CC(=O)N(c2cccc(-c3noc(=S)[nH]3)c2)c2cc(-c3ccccc3)c3ccccc3c2N1 | 14 | 10 | 11 | – | pIC50 (P2X purinoceptor 4 [6]): 4.68
5 | NCc1ccc2ccc3c(c2c1)NC(=O)CC(=O)N3c1cccc(-c2noc(=S)[nH]2)c1 | 8 | 0 | 9 | 9 | –
6 | Cc1ccc2c3c(ccc2c1)N(c1cccc(-c2noc(=S)[nH]2)c1)C(=O)CC(=O)N3 | – | – | – | – | Activity (Mus musculus [7]): Active
7 | CCc1cc2c(c3ccccc13)NC(=O)CC(=O)N2c1cccc(-c2noc(=S)[nH]2)c1 | 6 | 10 | 6 | – | –
8 | Cc1ccc2c(Br)cc3c(c2c1)NC(=O)CC(=O)N3c1cccc(-c2noc(=S)[nH]2)c1 | -2 | -5 | 17 | – | pIC50 (P2X purinoceptor 4 [6]): 4.93
9 | CCCCC#Cc1cc2c(c3ccccc13)NC(=O)CC(=O)N2c1cccc(-c2noc(=S)[nH]2)c1 | 16 | 1 | 18 | 15 | –
10 | [N-]=[N+]=NCc1ccc2ccc3c(c2c1)NC(=O)CC(=O)N3c1cccc(-c2noc(=S)[nH]2)c1 | 8 | 4 | 13 | 6 | –
11 | [N-]=[N+]=NCc1ccc2c(Br)cc3c(c2c1)NC(=O)CC(=O)N3c1cccc(-c2noc(=S)[nH]2)c1 | -13 | -4 | 15 | 8 | –
12 | Cc1cc(-c2noc(=S)[nH]2)cc(N2C(=O)CC(=O)Nc3c2ccc2ccccc32)c1 | 16 | 5 | 12 | – | –
13 | O=C1CC(=O)N(c2cccc(-c3noc(=S)[nH]3)c2)c2cc(C#Cc3cccnc3)c3ccccc3c2N1 | 9 | 13 | 9 | 34 | –
14 | [N-]=[N+]=NCc1ccc2c3c(ccc2c1)N(c1cccc(-c2noc(=S)[nH]2)c1)C(=O)CC(=O)N3 | -5 | 2 | 0 | – | pIC50 (P2X purinoceptor 4 [6]): 4.67
15 | O=C1CC(=O)N(c2cncc(-c3noc(=S)[nH]3)c2)c2ccc3ccccc3c2N1 | 15 | 25 | 6 | – | –
16 | O=C1CC(=O)N(c2cc(-c3noc(=S)[nH]3)ccn2)c2ccc3ccccc3c2N1 | 18 | -6 | 18 | – | –
17 | CCN(CC)CC.O=C1CC(=O)N(c2ccnc(-c3noc(=S)[nH]3)c2)c2ccc3ccccc3c2N1 | – | – | – | – | Activity (Mus musculus [8]): Active; pKi [9]: 8.22; Activity (Mus musculus [10]): Active; Activity [11]: Non-Toxic; Activity (Mus musculus [12]): Active; inhibition (MDM [13]): Active; Activity (Mus musculus [14]): Active; pKi (D(3) dopamine receptor): 9.11; inhibition (MDM [15]): Dde; Activity (Mus musculus [16]): Active
18 | O=C1CC(=O)N(c2cccc(-c3noc(=S)[nH]3)n2)c2ccc3ccccc3c2N1 | 31 | 15 | 17 | – | –
